Assay [1] addresses T1, Adenosine receptor A2a (Homo sapiens, UniProt P29274). The experiment in a line: Displacement of [3H]ZM241385 from human adenosine A2A receptor expressed in human HeLa cell membranes at 1 uM after 30 mins relative to control. A general note: Loss of bound radioactivity is the signal in a displacement assay; it reports binding, not function.
Assay [2] concerns the target T2, Adenosine receptor A2b (Homo sapiens) (UniProt P29275).
T2 sequence (whole entry): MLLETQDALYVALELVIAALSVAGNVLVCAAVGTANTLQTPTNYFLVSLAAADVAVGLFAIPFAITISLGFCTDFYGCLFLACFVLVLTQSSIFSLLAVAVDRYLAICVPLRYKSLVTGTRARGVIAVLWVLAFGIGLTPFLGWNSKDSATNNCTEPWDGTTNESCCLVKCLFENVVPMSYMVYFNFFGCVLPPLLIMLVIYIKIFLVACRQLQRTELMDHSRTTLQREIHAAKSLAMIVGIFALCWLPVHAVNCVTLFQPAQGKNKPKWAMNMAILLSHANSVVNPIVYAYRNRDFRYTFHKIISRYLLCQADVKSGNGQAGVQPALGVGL
Put plainly: Displacement of [3H]DPCPX from human adenosine A2B receptor expressed in HEK293 cell membranes at 1 uM after 30 mins relative to control.

Another assay has as its target T3, Adenosine receptor A3 (Homo sapiens, UniProt P0DMS8).
T3 sequence (P0DMS8 whole entry): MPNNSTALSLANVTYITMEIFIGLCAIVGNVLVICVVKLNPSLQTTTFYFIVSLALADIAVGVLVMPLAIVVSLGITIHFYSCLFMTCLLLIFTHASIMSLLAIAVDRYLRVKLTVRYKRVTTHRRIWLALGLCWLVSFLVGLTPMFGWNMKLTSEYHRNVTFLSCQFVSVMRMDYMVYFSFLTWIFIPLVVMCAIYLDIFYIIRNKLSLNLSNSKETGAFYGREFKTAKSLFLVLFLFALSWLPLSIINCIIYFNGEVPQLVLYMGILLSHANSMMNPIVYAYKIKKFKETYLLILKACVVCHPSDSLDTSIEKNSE
Put plainly: (§1) Displacement of [3H]NECA from human adenosine A3 receptor expressed in human HeLa cell membranes after 180 mins.

For assay [3], the target named is T4, Adenosine receptor A1 (Homo sapiens) (UniProt P30542).
T4 sequence (whole entry): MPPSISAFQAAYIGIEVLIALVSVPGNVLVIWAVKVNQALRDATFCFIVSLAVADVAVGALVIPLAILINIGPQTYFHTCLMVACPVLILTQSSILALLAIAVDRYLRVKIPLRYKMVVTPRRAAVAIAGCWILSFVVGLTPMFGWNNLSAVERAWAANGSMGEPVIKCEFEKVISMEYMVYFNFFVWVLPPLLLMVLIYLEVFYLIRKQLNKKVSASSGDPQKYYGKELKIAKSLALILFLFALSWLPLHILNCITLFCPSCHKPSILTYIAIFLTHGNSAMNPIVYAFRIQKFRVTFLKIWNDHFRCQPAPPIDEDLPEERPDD
Put plainly: Displacement of [3H]DPCPX from human adenosine A1 receptor expressed in CHO cell membranes at 1 uM after 60 mins relative to control.

Another assay has as its target T5, Adenosine receptor A2b (Homo sapiens, UniProt P29275).
T5 sequence (P29275 whole entry): T2 sequence (whole entry)
Put plainly: Displacement of [3H]DPCPX from human adenosine A2B receptor expressed in HEK293 cell membranes after 30 mins.

The next assay deals with T6, Adenosine receptor A1 (Homo sapiens, UniProt P30542).
T6 sequence (P30542 whole entry): T4 sequence (whole entry)
Put plainly: Displacement of [3H]DPCPX from human adenosine A1 receptor expressed in CHO cell membranes after 60 mins.

In assay [4] the target is T1, Adenosine receptor A2a. The experiment in a line: Displacement of [3H]ZM241385 from human adenosine A2A receptor expressed in human HeLa cell membranes after 30 mins.
Assay [5] addresses Adenosine receptors; A1 & A3 (Homo sapiens) (UniProt P30542+P0DMS8). Put plainly: Selectivity ratio of Ki for human adenosine A1 receptor expressed in CHO cell membranes to Ki for human adenosine A3 receptor expressed in human HeLa cell membranes. It is filed as cell-based.
Assay [6] has as its target T7, Adenosine receptor A3 (Homo sapiens) (UniProt P0DMS8).
T7 sequence (whole entry): T3 sequence (P0DMS8 whole entry)
Put plainly: Antagonist activity at human adenosine A3 receptor expressed in CHO cells assessed as decrease in NECA-induced inhibition of forskolin-stimulated cAMP formation preincubated for 15 mins followed by NECA addition for 10 mins and subsequent forskolin challenge for 5 mins by enzyme immunoassay. The assay is classed as functional, cell-based. An outline of the steps: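 CHO-A3 cells seeded at 20 000/well in DMEM-F12 with 10% FCS and 1% L-glutamine, grown 24 h at 37 °C, 5% CO2. Washed, then preincubated 15 min at 37 °C in DMEM-F12/25 mM HEPES pH 7.4 with 30 μM rolipram plus antagonist.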
On the technique in general: Changes in cAMP serve as a functional read-out for many G protein-coupled receptors.

Assay [7] concerns the target T7, Adenosine receptor A3 (Homo sapiens). Described as §1.

The source made the active and inactive calls. The calls are words filed in the database; no cut-off is given here.

T1 sequence (P29274 whole entry): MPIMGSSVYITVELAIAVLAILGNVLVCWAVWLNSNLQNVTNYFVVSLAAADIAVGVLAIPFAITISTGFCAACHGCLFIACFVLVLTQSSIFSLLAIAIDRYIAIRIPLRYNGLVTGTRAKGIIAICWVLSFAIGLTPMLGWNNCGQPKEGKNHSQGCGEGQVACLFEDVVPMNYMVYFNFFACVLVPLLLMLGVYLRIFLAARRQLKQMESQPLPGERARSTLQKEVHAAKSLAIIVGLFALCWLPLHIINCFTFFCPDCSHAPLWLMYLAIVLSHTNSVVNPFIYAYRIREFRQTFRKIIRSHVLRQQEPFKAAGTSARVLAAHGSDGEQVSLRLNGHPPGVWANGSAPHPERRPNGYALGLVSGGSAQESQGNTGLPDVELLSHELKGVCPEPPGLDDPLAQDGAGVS

Turning to `COc1ccc(-c2cc(NC(C)=O)nc(-c3ccc(OC)cc3OC)c2)c(OC)c1`, the inhibition – broadly, the relative decrease from the control value, in per cent – on Adenosine receptor A2a [1] worked out at 2%.
Same read-out and setting: as for `CC(=O)Nc1cc(-c2ccc(C)cc2)cc(-c2ccc(C)cc2)n1`, the figure is 1%.
With `COc1ccccc1-c1cc(NC(C)=O)nc(-c2ccccc2OC)c1`, the inhibition in [2] came to 19%; in [3], 8%; on Adenosine receptor A2a [1], 1%. Also, the Ki (usually the equilibrium dissociation constant of an inhibitor or competing ligand from its target) on Adenosine receptor A3 stood at 781 nM.
Take `CC(=O)Nc1cc(-c2ccccc2)cc(-c2ccccc2)n1`: the Ki at Adenosine receptor A2b was 51.2 nM; at Adenosine receptor A1 it was 21.1 nM; at Adenosine receptor A3 it was 98.5 nM. The same molecule returned an inhibition at Adenosine receptor A2a [1] of 49%.
In the case of `CC(=O)Nc1cc(-c2ccc(OC(F)(F)F)cc2)cc(-c2ccc(OC(F)(F)F)cc2)n1`, the inhibition on Adenosine receptor A2a [1] was 1%.
Still for that read-out and setting: to `CC(=O)Nc1cc(-c2ccc(C(C)=O)cc2)cc(-c2ccc(C(C)=O)cc2)n1` belongs 4%; to `COc1cccc(OC)c1-c1cc(NC(C)=O)nc(-c2c(OC)cccc2OC)c1`, 1%.
For the molecule `COc1cccc(-c2cc(NC(C)=O)nc(-c3cccc(OC)c3OC)c2)c1OC`, the Ki on Adenosine receptor A2a [4] amounted to 353 nM.
Turning to `COc1ccc(-c2cc(NC(C)=O)nc(-c3ccc(OC)c(OC)c3)c2)cc1OC`, at Adenosine receptor A2a [1], the inhibition worked out at 1%.
The same measure, in the same setting: as for `CSc1ccc(-c2cc(NC(C)=O)nc(-c3ccc(SC)cc3)c2)cc1`, the figure is 2%.
As for `CC(=O)Nc1cc(-c2ccc3c(c2)OCO3)cc(-c2ccc3c(c2)OCO3)n1`, the inhibition in [2] came to 27%; at Adenosine receptor A2a [1], 9%. For the same molecule, the Ki at Adenosine receptor A1 came out at 91.1 nM; at Adenosine receptor A3 it was 2.8 nM. Also, in assay [5], the Ratio Ki worked out at 30. Further, the Kb (commonly the equilibrium dissociation constant of an antagonist, usually derived from a functional assay) in assay [6] is 1.9 nM.
With `COc1cc(-c2cc(NC(C)=O)nc(-c3cc(OC)c(OC)c(OC)c3)c2)cc(OC)c1OC`, the inhibition was determined as 4% in [2], 8% in [3] and 15% at Adenosine receptor A2a [1]. This molecule also showed a Ki at Adenosine receptor A3 of 116 nM.
In turn, `COc1cc(OC)cc(-c2cc(NC(C)=O)nc(-c3cc(OC)cc(OC)c3)c2)c1` had an inhibition at Adenosine receptor A2a [1] of 2%.
Take `CC(=O)Nc1cc(-c2ccc(C(C)=O)cc2)nc(-c2ccc(C(C)=O)cc2)n1`: the inhibition result in [7] is “Active”.
As to `COc1ccccc1-c1cc(NC(C)=O)nc(-c2ccccc2OC)n1`, the inhibition entry in assay [7] was “Active”.
`COc1ccc(-c2cc(NC(C)=O)nc(-c3ccc(OC)cc3)c2)cc1` had an inhibition on Adenosine receptor A2a [1] of 15%.
As for `COc1ccc(OC)c(-c2cc(NC(C)=O)nc(-c3cc(OC)ccc3OC)c2)c1`, the inhibition was 1% in assay [2], 3% in assay [3] and 3% at Adenosine receptor A2a [1]. At Adenosine receptor A3, this molecule gave a Ki of 35.2 nM.
On Adenosine receptor A1, `COc1cccc(-c2cc(NC(C)=O)nc(-c3cccc(OC)c3)c2)c1` had an inhibitory constant (Ki) of 239 nM. At Adenosine receptor A2a [1], this molecule registered an inhibition of 21%.
